The source made the active and inactive calls. The calls are words filed in the database; no cut-off is given here.

Data set [1] is filed under the species Homo sapiens. The experiment in a line: Agonist activity at LXR in human U937 cells assessed as upregulation of ABCA1 mRNA levels at 10 uM after 6 hrs by qPCR analysis. The data set is classed as cell-based. Put shortly:
(§1)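 U937 cells, 3x10⁶ in 10 ml RPMI with 10% FBS, differentiated with PMA 10 ng/ml for 72 h at 37 °C, then treated with ligand (10 μM) for 6 h. Total RNA was isolated with TRIZOL; 2 µg was reverse-transcribed for 1 h at 42 °C. Transcripts were measured by qPCR. Mean ± SD of three biological samples; ANOVA with Dunnett's test.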

The nature of data set [2]: Agonist activity at LXR in human U937 cells assessed as upregulation of SREBP1c mRNA levels at 10 uM after 6 hrs by qPCR analysis. The data set is classed as cell-based. Put shortly: as §1
Background: In qPCR the cycle at which signal appears reflects the starting amount.

In data set [3] the target is T1, Peroxisome proliferator-activated receptor gamma (Homo sapiens) (UniProt P37231).
T1 sequence (whole entry): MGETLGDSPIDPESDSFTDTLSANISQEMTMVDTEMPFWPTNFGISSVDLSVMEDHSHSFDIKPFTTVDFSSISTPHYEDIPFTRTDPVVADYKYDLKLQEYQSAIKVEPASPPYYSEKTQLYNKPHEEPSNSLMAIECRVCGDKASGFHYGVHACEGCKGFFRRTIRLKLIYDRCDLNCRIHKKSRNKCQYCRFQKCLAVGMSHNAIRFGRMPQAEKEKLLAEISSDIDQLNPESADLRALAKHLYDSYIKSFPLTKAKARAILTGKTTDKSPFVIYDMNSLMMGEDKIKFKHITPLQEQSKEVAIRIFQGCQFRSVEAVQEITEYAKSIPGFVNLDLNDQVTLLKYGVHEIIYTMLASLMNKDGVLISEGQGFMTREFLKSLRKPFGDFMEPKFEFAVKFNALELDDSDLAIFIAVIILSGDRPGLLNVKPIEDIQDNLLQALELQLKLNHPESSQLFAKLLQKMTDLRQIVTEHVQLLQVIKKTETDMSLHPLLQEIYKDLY
The data set is described as follows: Activation of GAL4 fused human PPARgamma expressed in HEK293 cells at 10 uM after 24 hrs by luciferase reporter gene assay. (In general: A reporter such as luciferase makes a cellular process visible.)

The nature of data set [4]: Agonist activity at LXR in human HepG2 cells assessed as upregulation of SCD1 mRNA levels at 10 uM after 6 hrs by qPCR analysis. The data set is classed as cell-based. Put shortly:
(§2)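 HepG2 cells treated with ligand (10 μM). Total RNA was extracted with TRIZOL; 2 µg was reverse-transcribed (1 h, 42 °C). SREBP1c, FASN and SCD1 transcripts were measured by qPCR. Mean ± SD of three biological samples; ANOVA with Dunnett's test.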

Data set [5] is described as follows: Agonist activity at LXR in human U937 cells assessed as upregulation of FASN mRNA levels at 10 uM after 6 hrs by qPCR analysis. The data set is classed as cell-based. In short, it runs like this: as §1
The species named for data set [6] is Homo sapiens. The data set is described as follows: Agonist activity at LXR in human U937 cells assessed as downregulation of LPS-induced CCL2 mRNA expression at 10 uM after 6 hrs by qPCR analysis. The data set is classed as cell-based. In short, it runs like this:
(§3)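 PMA-differentiated U937 cells (10 ng/ml PMA, 72 h) were given LPS 100 ng/ml together with compound (10 μM) for 6 h. CCL2 and TNFα mRNA were measured by qPCR after TRIZOL RNA extraction and reverse transcription. Three biological samples per group, mean ± SD.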

A short description of data set [7]: Agonist activity at LXR in human HepG2 cells assessed as upregulation of FASN mRNA levels at 10 uM after 6 hrs by qPCR analysis. The data set is classed as cell-based. Put shortly: as §2
The species named for data set [8] is Homo sapiens. The experiment in a line: Agonist activity at LXR in human U937 cells assessed as downregulation of LPS-induced TNFalpha mRNA expression at 10 uM after 6 hrs by qPCR analysis. The data set is classed as cell-based. Put shortly:
as §3

The nature of data set [9]: Agonist activity at LXR in human U937 cells assessed as upregulation of SCD1 mRNA levels at 10 uM after 6 hrs by qPCR analysis relative to control. As to conditions: human, 6 h, 10 µM. The data set is classed as cell-based. In short, it runs like this:
as §1

Data set [10] is described as follows: Agonist activity at LXR in human HepG2 cells assessed as upregulation of SREBP1c mRNA levels at 10 uM after 6 hrs by qPCR analysis. The data set is classed as cell-based. In short, it runs like this: as §2
The next data set deals with HEK293. The experiment in a line: Activation of GAL4 fused human RXR expressed in HEK293 cells at 10 uM after 24 hrs by luciferase reporter gene assay.
In data set [11] the target is T2, Oxysterols receptor LXR-alpha (Homo sapiens) (UniProt Q13133).
T2 sequence (whole entry): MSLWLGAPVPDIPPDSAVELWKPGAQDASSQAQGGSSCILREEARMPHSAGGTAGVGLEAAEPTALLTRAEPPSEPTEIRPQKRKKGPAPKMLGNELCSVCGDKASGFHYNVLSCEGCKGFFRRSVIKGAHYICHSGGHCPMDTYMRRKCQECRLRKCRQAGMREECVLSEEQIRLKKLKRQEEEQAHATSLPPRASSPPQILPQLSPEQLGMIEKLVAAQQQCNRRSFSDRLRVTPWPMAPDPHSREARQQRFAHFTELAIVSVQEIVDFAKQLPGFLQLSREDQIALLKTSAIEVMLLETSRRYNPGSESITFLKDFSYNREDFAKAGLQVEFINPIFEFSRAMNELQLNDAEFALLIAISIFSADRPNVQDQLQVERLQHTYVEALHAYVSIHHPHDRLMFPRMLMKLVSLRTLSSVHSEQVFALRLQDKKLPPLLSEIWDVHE
The experiment in a line: Activation of GAL4 fused human LXR alpha expressed in HEK293 cells after 24 hrs by luciferase reporter gene assay relative to 22R-HC. The data set is classed as cell-based. Put shortly:
(§4)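 HEK293 cells carrying the Gal4-LXR-α or Gal4-LXR-β chimera plus the pMH100X4-TK-luc and Renilla reporters. Treatment started 6 h post-transfection and ran 24 h. Dual luciferase read-out. Efficacy is given as % of the response to 8 μM 22R-HC, ± SD, from three to five independent experiments.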

The target in data set [12] is T3, Nuclear receptor subfamily 1 group I member 2 (Homo sapiens, UniProt O75469).
T3 sequence (O75469 whole entry): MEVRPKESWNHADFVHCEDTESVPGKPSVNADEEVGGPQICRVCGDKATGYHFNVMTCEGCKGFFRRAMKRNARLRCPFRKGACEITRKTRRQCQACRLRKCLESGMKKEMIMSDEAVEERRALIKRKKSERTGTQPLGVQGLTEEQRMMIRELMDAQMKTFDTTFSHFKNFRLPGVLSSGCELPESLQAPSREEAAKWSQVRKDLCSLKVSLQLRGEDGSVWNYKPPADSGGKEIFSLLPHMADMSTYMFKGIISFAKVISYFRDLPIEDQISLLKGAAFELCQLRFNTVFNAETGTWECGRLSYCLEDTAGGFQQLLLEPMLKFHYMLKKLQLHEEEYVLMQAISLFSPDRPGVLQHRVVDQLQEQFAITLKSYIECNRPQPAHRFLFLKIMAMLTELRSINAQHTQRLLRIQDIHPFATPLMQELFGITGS
The data set is described as follows: Activation of GAL4 fused human PXR expressed in HEK293 cells at 10 uM by luciferase reporter gene assay. As to conditions: hek293, 10 µM.

In data set [13] the target is T4, Oxysterols receptor LXR-beta (Homo sapiens) (UniProt P55055).
T4 sequence (whole entry): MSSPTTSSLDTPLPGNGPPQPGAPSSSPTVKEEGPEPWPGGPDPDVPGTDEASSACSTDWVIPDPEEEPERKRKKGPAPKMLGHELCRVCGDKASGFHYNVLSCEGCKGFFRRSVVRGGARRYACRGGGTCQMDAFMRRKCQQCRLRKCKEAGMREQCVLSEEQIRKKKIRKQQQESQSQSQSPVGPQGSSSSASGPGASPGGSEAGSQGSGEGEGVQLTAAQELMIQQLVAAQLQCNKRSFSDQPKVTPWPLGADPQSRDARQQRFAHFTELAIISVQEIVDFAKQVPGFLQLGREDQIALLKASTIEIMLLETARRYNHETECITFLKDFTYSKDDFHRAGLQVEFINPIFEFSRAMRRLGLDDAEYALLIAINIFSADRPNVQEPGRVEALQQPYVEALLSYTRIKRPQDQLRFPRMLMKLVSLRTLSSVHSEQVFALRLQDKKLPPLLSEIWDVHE
The data set is described as follows: Activation of GAL4 fused human LXR beta expressed in HEK293 cells after 24 hrs by luciferase reporter gene assay relative to 22R-HC. The data set is classed as cell-based. Put shortly: as §4

The target of data set [14] is T5, Oxysterols receptor LXR-beta (Homo sapiens, UniProt P55055).
T5 sequence (P55055 whole entry): T4 sequence (whole entry)
The data set is described as follows: Activation of GAL4 fused human LXR beta expressed in HEK293 cells after 24 hrs by luciferase reporter gene assay. The data set is classed as cell-based. In short, it runs like this: (§5)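 HEK293 cells (4x10⁴/well), grown in DMEM with 10% FBS at 37 °C under 5% CO₂, transiently co-transfected with pMH100X4-TK-luc, Renilla and the Gal4-LXR-α or Gal4-LXR-β plasmid. Dosing began 6 h after transfection and lasted 24 h, at 32, 16, 8, 4, 2 and 1 μM. Dual luciferase read-out. EC50 came from dose-response curves, averaged over three to five independent experiments, ± SD.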

The target of data set [15] is T6, Oxysterols receptor LXR-alpha (Homo sapiens, UniProt Q13133).
T6 sequence (Q13133 whole entry): T2 sequence (whole entry)
The experiment in a line: Activation of GAL4 fused human LXR alpha expressed in HEK293 cells after 24 hrs by luciferase reporter gene assay. The data set is classed as cell-based. Put shortly:
as §5

As for `CC[C@@H](C(C)C)[C@H](O)C[C@@H](C)[C@H]1CC[C@H]2[C@@H]3CC=C4C[C@@H](O)CC[C@]4(C)[C@H]3CC[C@]12C`, the outcome in the data set listed under Homo sapiens [1], in the data set listed under Homo sapiens [6] and in the data set filed under Homo sapiens [8] was Active. The Activity result in data set [2], in [4], in data set [5], in data set [7], in [9] and in data set [10] was “Not Active” in each case. Further, the result (in data set [3]; in the data set on HEK293) was inactive.

For `CC(C)[C@@H](C)[C@H]1O[C@@H]1[C@@H](C)[C@H]1CC[C@H]2C3=CC=C4C[C@@H](O)CC[C@]4(C)[C@H]3CC[C@]12C`, the Activity entry in [2] was “Not Active”; in data set [12], “Active”; in data set [4] it was “Not Active”; in [5], “Not Active”; in data set [7], “Not Active”; in [9], “Not Active”. Moreover, the Activity result in [10] is “Not Active”. The results for the Efficacy in [11] and in data set [13] were 93.2% and 30.4%, respectively. In addition, the result (in data set [3]; in the data set with HEK293) was inactive.

Take `CC(C)[C@@H](C)C[C@H](O)[C@@H](C)[C@H]1CC[C@H]2C3=CC=C4C[C@@H](O)CC[C@]4(C)[C@H]3CC[C@]12C`: the result in the data set listed under Homo sapiens [1] and in the data set filed under Homo sapiens [6] was Active. Moreover, the Activity result is reported as “Not Active” in data set [2]; “Active” in data set [12]; “Not Active” in data set [4]; “Not Active” in data set [5]; “Not Active” in data set [7]; “Not Active” in data set [9]. Further, the Activity entry in data set [10] is reported as “Not Active”. The outcome (in data set [3]; in the data set with HEK293) was inactive.

In the case of `CC[C@H](C[C@H](O)[C@@H](C)[C@H]1CC[C@H]2[C@@H]3CC=C4C[C@@H](O)CC[C@]4(C)[C@H]3CC[C@]12C)C(C)C`, the Activity result in [2], in [4], in data set [5], in data set [7], in [9] and in data set [10] was “Not Active” throughout. Also, the EC50 entry in [14] and in data set [15] was “Not Active” each time.

With `CC[C@@H](C(C)C)[C@@H](O)C[C@@H](C)[C@H]1CC[C@H]2[C@@H]3CC=C4C[C@@H](O)CC[C@]4(C)[C@H]3CC[C@]12C`, the result in the data set filed under Homo sapiens [1] was Active. The Activity entry in data set [2], in [4], in data set [5], in data set [7], in data set [9] and in [10] was “Not Active” throughout. Besides, the EC50 entry in data set [14] and in data set [15] was “Not Active” each time.

Regarding `CC(C)[C@@H](C)C[C@@H](O)[C@@H](C)[C@H]1CC[C@H]2C3=CC=C4C[C@@H](O)CC[C@]4(C)[C@H]3CC[C@]12C`, the outcome in the data set listed under Homo sapiens [1] was Active. Further, the Activity entry in data set [2], in [4], in data set [5], in [7], in [9] and in data set [10] was “Not Active” each time. For the same compound, the EC50 result in data set [14] and in data set [15] was “Not Active” each time.

`CC[C@H](CC(=O)[C@@H](C)[C@H]1CC[C@H]2[C@@H]3CC=C4C[C@@H](O)CC[C@]4(C)[C@H]3CC[C@]12C)C(C)C`: the EC50 entry in data set [14] and in data set [15] was “Not Active” throughout.
